Source: ChEMBL document CHEMBL1275292, “Design and synthesis of bioactive adamantanaminoalcohols and adamantanamines” (Eur J Med Chem, 2010)
Calls of active or inactive are those of the source. No cut-off for these calls is given here.

What was measured:
H3N2 subtype [1] = assay: Antiviral activity against Influenza A virus (A/Hong Kong/7/1987(H3N2)) infected in MDCK cells assessed as inhibition of virus-induced cytopathogenicity at 500 uM by MTS assay; assay type: functional, organism-based
[2] = Cytotoxicity against MDCK cells by MTS assay; assay type: cell-based, Canis lupus familiaris; conditions: dog
Trypanosoma brucei [3] = assay: Antiparasitic activity against Trypanosoma brucei 427 bloodstream forms assessed as inhibition of parasite growth at 5 ug/mL after 48 hrs; assay type: functional; conditions: Trypanosoma brucei, 427, 48 h; read-out: GI
Trypanosoma brucei [4] = assay: Antiparasitic activity against Trypanosoma brucei 427 bloodstream forms assessed as inhibition of parasite growth after 48 hrs; assay type: functional, organism-based
How it was run: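 Bloodstream-form T. brucei strain 427 were grown at 37 °C and pH 7.4 in modified Iscove's medium, in 4 ml cultures for 48 h across a drug range of 0.1 to 25. Cell densities were counted by hemocytometer and growth was expressed as % of untreated controls. IC50 and IC90 were derived from these counts, as mean ± SD of three experiments.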

H3N2 subtype [5] = assay: Antiviral activity against Influenza A virus (A/Hong Kong/7/1987(H3N2)) infected in MDCK cells assessed as inhibition of virus-induced cytopathogenicity by MTS assay; assay type: functional, organism-based
How it was run: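 MDCK cells infected with influenza A/HK/7/87 (H3N2), whose M2 carries serine at position 31. Virus-induced cytopathic effect was read after multiple replication cycles at 72 h post infection by microscopic scoring and by a colorimetric formazan MTS cell-viability assay. EC50 is the concentration giving 50% inhibition of CPE by MTS. Compounds were tested as hydrochlorides, aminoalcohols as free bases. Values are mean ± SD with the number of independent determinations.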

[6] = Selectivity index, ratio of MCC for MDCK cells to EC50 for Influenza A virus (A/Hong Kong/7/1987(H3N2)); assay type: toxicity, cell-based; conditions: dog, read-out: Selectivity Index
[7] = Trypanosoma brucei, 427, 48 h, read-out: IC50

Compound | inhibition (H3N2 subtype [1]) | MCC [2] | inhibition of growth at 5 µg/mL (Trypanosoma brucei [3]) | IC50 (Trypanosoma brucei [4]) | IC90 (Trypanosoma brucei [4]; Trypanosoma brucei, 427, 48 h) | IC50 (Trypanosoma brucei [4]; [7]) | EC50 (H3N2 subtype [5]) | selectivity ratio [6]
OC1(C2CCCCN2)C2CC3CC(C2)CC1C3 (centres undefined) | inactive | 208 µM | 30% | Not Active |  |  |  | 
CNC(CN)C12CC3CC(CC(C3)C1)C2 (centres undefined) | inactive | 404 µM |  |  | 7.8 µM | 5.2 µM |  | 
CN(C)CCCC12CC3CC(CC(C3)C1O)C2 (centres undefined) | inactive | > 250 µM |  |  | 1.8 µM | 0.84 µM |  | 
CN(C)CCCC12CC3CC(CC(C3)C1N)C2 (centres undefined) | inactive | > 200 µM | 30% | Not Active |  |  |  | 
NCC1(CO)C2CC3CC(C2)CC1C3 (centres undefined) |  | 87 µM | 30% | Not Active |  |  | 0.34 µM | 256
NCC1(O)C2CC3CC(C2)CC1C3 (centres undefined) | inactive |  | 30% | Not Active |  |  |  | 
CC(N)C12CC3CC(CC(C3)C1)C2 (centres undefined) [RIMANTADINE] |  | > 100 µM |  |  | 14 µM |  | ≤ 0.362 µM | > 276
CN(C)CCC[C@]1(O)CC2CC3CC(C2)C1C3 (some centres undefined) | inactive | > 250 µM |  |  | 1.7 µM | 0.84 µM |  | 
NC1C2CC3CC(C2)CC1(c1ccccc1)C3 (centres undefined) | inactive | 218 µM |  |  | > 20 µM | 11.1 µM |  | 
NC1CC2CC3CC(C2)C1C3 (centres undefined) |  | 107 µM | 30% | Not Active |  |  | 1.5 µM | 69
NCCC12CC3CC(CC(C3)C1O)C2 (centres undefined) |  | 512 µM | 30% | Not Active |  |  | 8.6 µM | 60
CNC1(c2ccccn2)C2CC3CC(C2)CC1C3 (centres undefined) | inactive | 264 µM |  |  | > 25 µM | 24.6 µM |  | 
NCCC1(O)C2CC3CC(C2)CC1C3 (centres undefined) |  | 17 µM | 30% | Not Active |  |  | 6.24 µM | 3
NC12CC3CC(CC(C3)C1)C2 [AMANTADINE] |  | > 100 µM |  |  |  |  | 2 µM | > 51
NCCC1(O)CC2CC3CC(C2)C1C3 (centres undefined) |  | 512 µM | 30% | Not Active |  |  | 7.68 µM | 67
NC(=O)c1ncn([C@@H]2O[C@H](CO)[C@@H](O)[C@H]2O)n1 [RIBAVIRIN] |  |  |  |  |  |  | 8.7 µM | 
NC1(CO)C2CC3CC(C2)CC1C3 (centres undefined) |  | > 459 µM |  |  | 18.2 µM | 9.4 µM | 1.46 µM | > 314
